Laboratory results: ChEMBL document CHEMBL4041468, “Effects of Koumine on Adjuvant- and Collagen-Induced Arthritis in Rats” (J Nat Prod, 2016)
The source made the active and inactive calls.

How the values were obtained:
Format in all cases: functional, organism-based
Rattus norvegicus [1] = experiment: Antiarthritic activity in Lewis rat Freund's adjuvant-induced arthritis model assessed as reduction in arthritis index score at 2.5 mg/kg, ig administered through gavage pretreated for 1 hr followed by adjuvant challenge subsequent treatment for 9 days measured alternate days up to 24 days post dose
How it was run: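 AIA induced in female 8-week-old Lewis rats by one intradermal 0.1 mL CFA injection (10 mg heat-killed M. tuberculosis per mL paraffin oil) into right hind paw; controls received paraffin oil–water emulsion. Daily intragastric dosing from 1 h before induction through 9 d. Arthritis index scored; Kruskal–Wallis with Dunn's test; n = 10/group.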

Rattus norvegicus [2] = experiment: Antiarthritic activity in Lewis rat Freund's adjuvant-induced arthritis model assessed as reduction in hind paw volume at 2.5 mg/kg, ig administered through gavage pretreated for 1 hr followed by adjuvant challenge subsequent treatment for 9 days measured alternate days up to 24 days post dose by plethysmometer
How it was run: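 Lewis rat AIA (female, 8 weeks; 0.1 mL CFA intradermally into right hind paw), dosed by gavage 1 h pre-induction then daily for 9 d. Plethysmometer volumes of injected (ipsilateral) and uninjected (contralateral) hind paws recorded separately. Two-way ANOVA with Dunnett's T3 test; n = 10/group.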

Rattus norvegicus [3] = experiment: Antiarthritic activity in Lewis rat Freund's adjuvant-induced arthritis model assessed as reduction in mechanical withdrawal threshold at 2.5 mg/kg, ig administered through gavage pretreated for 1 hr followed by adjuvant challenge subsequent treatment for 9 days measured alternate days up to 24 days post dose
How it was run: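 Mechanical withdrawal threshold in Lewis AIA rats (right-paw CFA, gavage dosing 1 h pre-induction and daily 9 d), tested 1 h after dosing: 30 min habituation in individual cubicles, von Frey filament applied upward to mid-paw until withdrawal, 55 g cut-off, repeated twice at 10 min intervals; ipsilateral and contralateral paws recorded separately; n = 10.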

Rattus norvegicus [4] = experiment: Antiarthritic activity in Wistar rat type-2 collagen-induced arthritis model assessed as reduction in hind paw volume at 1 mg/kg, ig via gavage administered 10 consecutive days starting from day 20 post type-2 collagen injection by plethysmometer
How it was run: (§1)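 CIA in male 7-week-old Wistar rats: chicken CII (2 mg/mL in 0.1 M acetic acid) emulsified 1:1 in BCG-containing adjuvant, two intradermal 0.3 mL injections 7 d apart; controls received 0.05 M acetic acid. Gavage from day 20 for 10 d. Scoring, plethysmometry (mean of both hind paws) and von Frey threshold at baseline, pre-dosing and alternate days; n = 10.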

Rattus norvegicus [5] = experiment: Antiarthritic activity in Wistar rat type-2 collagen-induced arthritis model assessed as reduction in mechanical allodynia at 1 mg/kg, ig via gavage administered 10 consecutive days starting from day 20 post type-2 collagen injection; how it was run: as §1
Rattus norvegicus [6] = experiment: Antiarthritic activity in Wistar rat type-2 collagen-induced arthritis model assessed as reduction in arthritis index score at 1 mg/kg, ig via gavage administered 10 consecutive days starting from day 20 post type-2 collagen injection; how it was run: as §1
Rattus norvegicus [7] = experiment: Antiarthritic activity in Wistar rat type-2 collagen-induced arthritis model assessed as reduction in bone erosion at 1 mg/kg, ig via gavage administered 10 consecutive days starting from day 20 post type-2 collagen injection by X-ray method
Rattus norvegicus [8] = experiment: Antiarthritic activity in Wistar rat type-2 collagen-induced arthritis model assessed as reduction in bone degradation at 1 mg/kg, ig via gavage administered 10 consecutive days starting from day 20 post type-2 collagen injection by X-ray method
Rattus norvegicus [9] = experiment: Antiarthritic activity in Wistar rat type-2 collagen-induced arthritis model assessed as reduction in cartilage space narrowing at 1 mg/kg, ig via gavage administered 10 consecutive days starting from day 20 post type-2 collagen injection by X-ray method
Rattus norvegicus [10] = experiment: Antiarthritic activity in Wistar rat type-2 collagen-induced arthritis model assessed as reduction in serum IL-1beta level at 1 mg/kg, ig via gavage administered 10 consecutive days starting from day 20 post type-2 collagen injection by ELISA method
How it was run: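 After 10 d gavage in Wistar CIA rats, trunk blood taken at sacrifice; serum stored at −70 °C. IL-1β and TNF-α measured by commercial ELISA kits per manufacturer. One-way ANOVA with Student–Newman–Keuls test; n = 10/group.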

Rattus norvegicus [11] = experiment: Antiarthritic activity in Wistar rat type-2 collagen-induced arthritis model assessed as reduction in serum anti-type-2 collagen IgG level at 1 mg/kg, ig via gavage administered 10 consecutive days starting from day 20 post type-2 collagen injection by ELISA method
How it was run: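 Serum from Wistar CIA rats collected after completing 10 d gavage dosing (from day 20 post first CII injection) and assayed for anti-CII IgG using a rat anti-CII antibody ELISA kit. One-way ANOVA with Student–Newman–Keuls test; n = 10/group.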

Measured: Activity

COc1ccc2c(c1)c(CC(=O)O)c(C)n2C(=O)c1ccc(Cl)cc1
active: Rattus norvegicus [1] | Rattus norvegicus [2] | Rattus norvegicus [3]

CN(Cc1cnc2nc(N)nc(N)c2n1)c1ccc(C(=O)N[C@@H](CCC(=O)O)C(=O)O)cc1
not listed: Rattus norvegicus [1] | Rattus norvegicus [2] | Rattus norvegicus [3]
active: all other assays above
